Experimental data published in ChEMBL document CHEMBL5678798 (Clin Cancer Res, 2009).
Activity calls are given as the source filed them. The calls are words filed in the database; no cut-off is given here.

How the values were obtained:
[1] = test system: MOLP-8; assay: Antiproliferative activity against human MOLP8 cells assessed as reduction in cell viability after 72 hrs by CellTiter-Glo assay; type: functional, cell-based; settings: MOLP-8, 72 h
Outline: (§1)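 Cells seeded in 96-well plates, left overnight at 37°C, then exposed to a range of test concentrations for 72 h. Viability read by CellTiter-Glo luminescence; IC50 from four-parameter curve fit. Lines kept at 37°C, 5% CO2, in recommended growth medium.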

[2] = test system: L-363; assay: Antiproliferative activity against human L-363 cells assessed as reduction in cell viability after 72 hrs by CellTiter-Glo assay; type: functional, cell-based; settings: L-363, 72 h; outline: as §1
[3] = test system: MDA-MB-468; assay: Antiproliferative activity against human MDA-MB-468 cells assessed as reduction in cell viability after 72 hrs by CellTiter-Glo assay; type: functional, cell-based; settings: MDA-MB-468, 72 h; outline: as §1
[4] = test system: HeLa; assay: Antiproliferative activity against human HeLa cells assessed as reduction in cell viability after 72 hrs by CellTiter-Glo assay; type: functional, cell-based; outline: as §1
[5] = Cytotoxicity against HMEC cells assessed as reduction in cell viability after 72 hrs by CellTiter-Glo assay; type: toxicity, cell-based; settings: human; outline: as §1
[6] = test system: NCI-H929; assay: Induction of cell cycle arrest in human NCI-H929 cells assessed as decrease in cells accumulation at S phase at 0.03 to 10 uM incubated for 24 to 48 hrs by propidium iodide staining based flow cytometric analysis; type: functional; settings: dose 0.03-10 µM, time lower 24.0 hrs, time upper […]
Outline: (§2)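 COLO 205, MCF-7 or NCI-H929 cells seeded in 96-well plates overnight at 37°C, then exposed to DMSO or increasing compound concentrations for 24 or 48 h. Fixed and stained with propidium iodide (Vindelov method), then analysed by flow cytometry for sub-G1, G1, S and G2-M fractions. Experiment repeated twice.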

[7] = test system: NCI-H929; assay: Induction of cell cycle arrest in human NCI-H929 cells assessed as effect on sub-2N-DNA content at 0.03 to 10 uM incubated for 24 to 48 hrs by propidium iodide staining based flow cytometric analysis; type: functional; settings: dose 0.03-10 µM, time lower 24.0 hrs, time upper […]; outline: as §2
[8] = test system: NCI-H929; assay: Induction of cell cycle arrest in human NCI-H929 cells assessed as cells accumulation at S phase at 1 umol/L incubated for 48 hrs by propidium iodide staining based flow cytometric analysis (reference value: 15%); type: functional; settings: dose 1 µmol/L, at 1 µM; outline: as §2
[9] = test system: MCF7; assay: Induction of cell cycle arrest in human MCF7 cells assessed as cells accumulation at G2 phase at 1 umol/L incubated for 48 hrs by propidium iodide staining based flow cytometric analysis (reference value: 17%); type: functional; settings: dose 1 µmol/L, at 1 µM; outline: as §2
[10] = biological target: Calcium/calmodulin-dependent protein kinase kinase 2 (Homo sapiens, UniProt Q96RR4); assay: Inhibition of CAMKK2 (unknown origin)
[11] = biological target: Mitogen-activated protein kinase 9 (Homo sapiens, UniProt P45984); assay: Inhibition of JNK2 (unknown origin)
[12] = Inhibition of mouse YAK3
[13] = biological target: Tyrosine-protein kinase BTK (Homo sapiens, UniProt Q06187); assay: Inhibition of N-terminal His6-tagged recombinant full-length human BTK expressed in baculovirus infected Sf21 cells at 0.3 uM by filter binding assay relative to control
Outline: (§3)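 Outsourced single-concentration screen in a commercial panel of 233 protein kinases, run as radiometric filter-binding activity assays. Test agent was tested at 0.3 or 3 µmol/L, as given in each line, from a 10 mmol/L DMSO stock. Activity is expressed as percent inhibition relative to control.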

[14] = biological target: Discoidin domain-containing receptor 2 (Homo sapiens) (UniProt Q16832); assay: Inhibition of N-terminal His6-tagged recombinant human DDR2 (467 to end residues) expressed in baculovirus infected Sf21 cells at 0.3 uM by filter binding assay relative to control
[15] = biological target: Serine/threonine-protein kinase MRCK beta (Homo sapiens) (UniProt Q9Y5S2); assay: Inhibition of N-terminal His6-tagged recombinant human MRCKbeta (1 to 473 residues) expressed in baculovirus infected Sf21 cells at 0.3 uM by filter binding assay relative to control
[16] = biological target: Protein-tyrosine kinase 2-beta (Homo sapiens) (UniProt Q14289); assay: Inhibition of N-Terminal His6-tagged recombinant full-length human Pyk2 expressed in baculovirus infected Sf21 cells at 0.3 uM by filter binding assay relative to control
Outline: (§4)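 KinaseProfiler panel of 233 kinases: radiometric filter-binding activity assays with compound at 0.3 or 3 µmol/L. Read-out is percent inhibition.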

[17] = biological target: BDNF/NT-3 growth factors receptor (Homo sapiens) (UniProt Q16620); assay: Inhibition of N-terminal His6 tagged recombinant human TrkB (455 to end residues) expressed in baculovirus infected Sf21 cells at 0.3 uM by filter binding assay relative to control; outline: as §3
[18] = biological target: Tyrosine-protein kinase receptor UFO (Homo sapiens) (UniProt P30530); assay: Inhibition of N-terminal His6-tagged recombinant human Axl (473 to end residues) expressed in Sf21 cells at 3 uM by filter binding assay relative to control
[19] = biological target: Serine/threonine-protein kinase DCLK2 (Homo sapiens) (UniProt Q8N568); assay: Inhibition of N-terminal 6His-tagged recombinant human DCAMKL2 (376 to end residues) expressed in baculovirus infected Sf21 cells at 3 uM by filter binding assay relative to control; outline: as §3
[20] = biological target: Fibroblast growth factor receptor 4 (Homo sapiens) (UniProt P22455); assay: Inhibition of N-terminal His6-tagged recombinant human FGFR4 (442 to 755 residues) expressed in baculovirus infected Sf21 cells at 3 uM by filter binding assay relative to control
[21] = biological target: LIM domain kinase 1 (Homo sapiens) (UniProt P53667); assay: Inhibition of N-terminal 6His-tagged recombinant human LIMK1 (285 to 638 residues) expressed in baculovirus infected Sf21 cells at 3 uM by filter binding assay relative to control; outline: as §3
[22] = biological target: cAMP-dependent protein kinase catalytic subunit PRKX (Homo sapiens) (UniProt P51817); assay: Inhibition of N-terminal 6His-tagged recombinant full-length human PrKX expressed in baculovirus infected Sf21 cells at 3 uM by filter binding assay relative to control; outline: as §4
[23] = biological target: Mitogen-activated protein kinase 11 (Homo sapiens) (UniProt Q15759); assay: Inhibition of N-terminal GST fusion protein corresponding to full-length human SAPK2b expressed in Escherichia coli at 3 uM by filter binding assay relative to control; outline: as §3
[24] = biological target: Tyrosine-protein kinase ABL1 (Homo sapiens, UniProt P00519); assay: Inhibition of N-terminal His6-tagged recombinant human Abl (27 to end residues) expressed in baculovirus infected Sf21 cells by filter binding assay
[25] = biological target: Fibroblast growth factor receptor 1 (Homo sapiens, UniProt P11362); assay: Inhibition of N-terminal GST-tagged recombinant human FGFR1 (456 to 765 residues) expressed in baculovirus infected Sf21 cells by filter binding assay
[26] = biological target: Serine/threonine-protein kinase PAK 3 (Homo sapiens, UniProt O75914); assay: Inhibition of C-terminal His6-tagged recombinant human full-length PAK3 expressed in baculovirus infected Sf21 cells by filter binding assay
[27] = biological target: High affinity nerve growth factor receptor (Homo sapiens, UniProt P04629); assay: Inhibition of N-terminal His6-tagged recombinant human TrkA (440 to end residues) expressed in baculovirus infected Sf21 cells by filter binding assay

BDNF/NT-3 growth factors receptor (Homo sapiens), sequence (Q16620 32-822 limits assumed): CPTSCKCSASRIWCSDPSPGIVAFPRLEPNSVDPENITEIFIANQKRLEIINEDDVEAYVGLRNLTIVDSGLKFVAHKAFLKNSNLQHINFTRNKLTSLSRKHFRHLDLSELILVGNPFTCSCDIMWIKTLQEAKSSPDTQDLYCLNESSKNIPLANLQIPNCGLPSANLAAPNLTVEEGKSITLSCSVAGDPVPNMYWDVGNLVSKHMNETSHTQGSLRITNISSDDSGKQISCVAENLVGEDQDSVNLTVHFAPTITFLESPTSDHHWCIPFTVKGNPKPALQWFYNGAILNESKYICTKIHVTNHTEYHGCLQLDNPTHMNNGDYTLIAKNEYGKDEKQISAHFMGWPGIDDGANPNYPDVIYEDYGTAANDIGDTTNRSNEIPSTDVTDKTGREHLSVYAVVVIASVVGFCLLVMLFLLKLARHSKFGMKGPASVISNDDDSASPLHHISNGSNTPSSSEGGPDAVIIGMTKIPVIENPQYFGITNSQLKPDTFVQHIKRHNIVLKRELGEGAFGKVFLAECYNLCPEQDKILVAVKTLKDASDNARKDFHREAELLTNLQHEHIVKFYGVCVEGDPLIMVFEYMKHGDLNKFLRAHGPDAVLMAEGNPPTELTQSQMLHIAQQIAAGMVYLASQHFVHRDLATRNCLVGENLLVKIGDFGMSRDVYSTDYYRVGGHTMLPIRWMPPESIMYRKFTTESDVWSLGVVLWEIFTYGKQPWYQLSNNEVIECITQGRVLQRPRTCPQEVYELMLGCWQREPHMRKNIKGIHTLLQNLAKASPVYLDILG
Serine/threonine-protein kinase MRCK beta (Homo sapiens), sequence (Q9Y5S2 whole entry, the tested form may be a part): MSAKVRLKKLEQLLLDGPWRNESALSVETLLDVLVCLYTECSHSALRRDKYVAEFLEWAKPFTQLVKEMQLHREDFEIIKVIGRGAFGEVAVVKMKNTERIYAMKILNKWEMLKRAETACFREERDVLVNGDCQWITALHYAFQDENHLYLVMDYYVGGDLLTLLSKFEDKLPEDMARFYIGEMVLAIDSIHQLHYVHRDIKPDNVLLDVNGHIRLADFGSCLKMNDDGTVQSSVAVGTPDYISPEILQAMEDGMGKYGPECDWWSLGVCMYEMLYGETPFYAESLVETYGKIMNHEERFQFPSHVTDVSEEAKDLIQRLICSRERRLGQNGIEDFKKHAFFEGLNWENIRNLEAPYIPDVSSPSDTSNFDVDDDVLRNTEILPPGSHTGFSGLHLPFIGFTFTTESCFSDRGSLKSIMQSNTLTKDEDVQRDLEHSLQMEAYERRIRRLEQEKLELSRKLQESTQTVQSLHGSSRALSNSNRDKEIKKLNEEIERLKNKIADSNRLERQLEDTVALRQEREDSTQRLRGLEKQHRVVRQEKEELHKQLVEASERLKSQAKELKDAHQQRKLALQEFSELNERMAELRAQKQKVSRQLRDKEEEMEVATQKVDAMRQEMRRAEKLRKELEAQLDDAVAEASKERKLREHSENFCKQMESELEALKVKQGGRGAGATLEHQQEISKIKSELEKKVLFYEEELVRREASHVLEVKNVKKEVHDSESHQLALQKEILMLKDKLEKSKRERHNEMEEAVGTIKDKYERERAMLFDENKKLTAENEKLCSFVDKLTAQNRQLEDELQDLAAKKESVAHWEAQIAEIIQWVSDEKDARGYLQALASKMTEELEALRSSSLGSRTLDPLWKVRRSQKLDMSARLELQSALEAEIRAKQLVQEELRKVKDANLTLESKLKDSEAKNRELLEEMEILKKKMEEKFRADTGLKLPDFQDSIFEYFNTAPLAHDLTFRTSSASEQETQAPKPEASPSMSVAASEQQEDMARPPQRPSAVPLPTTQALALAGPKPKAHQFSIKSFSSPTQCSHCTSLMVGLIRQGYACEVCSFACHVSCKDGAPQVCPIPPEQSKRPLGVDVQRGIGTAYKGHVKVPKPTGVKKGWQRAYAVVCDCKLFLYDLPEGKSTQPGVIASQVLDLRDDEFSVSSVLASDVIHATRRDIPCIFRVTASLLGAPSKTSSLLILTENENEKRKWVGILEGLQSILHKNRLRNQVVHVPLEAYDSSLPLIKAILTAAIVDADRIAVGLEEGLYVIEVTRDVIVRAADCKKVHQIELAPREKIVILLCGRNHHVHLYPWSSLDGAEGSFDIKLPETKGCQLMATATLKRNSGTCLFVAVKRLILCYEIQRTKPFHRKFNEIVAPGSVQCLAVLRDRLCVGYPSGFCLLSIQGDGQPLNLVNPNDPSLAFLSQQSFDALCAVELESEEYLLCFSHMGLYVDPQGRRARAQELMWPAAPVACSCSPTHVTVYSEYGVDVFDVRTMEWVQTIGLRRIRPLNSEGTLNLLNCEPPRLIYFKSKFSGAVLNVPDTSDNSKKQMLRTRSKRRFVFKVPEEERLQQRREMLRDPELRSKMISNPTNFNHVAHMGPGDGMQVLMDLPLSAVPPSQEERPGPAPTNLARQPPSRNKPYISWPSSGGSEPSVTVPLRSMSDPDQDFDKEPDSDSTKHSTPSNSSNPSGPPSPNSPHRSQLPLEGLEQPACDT
cAMP-dependent protein kinase catalytic subunit PRKX (Homo sapiens), sequence (P51817 whole entry, the tested form may be a part): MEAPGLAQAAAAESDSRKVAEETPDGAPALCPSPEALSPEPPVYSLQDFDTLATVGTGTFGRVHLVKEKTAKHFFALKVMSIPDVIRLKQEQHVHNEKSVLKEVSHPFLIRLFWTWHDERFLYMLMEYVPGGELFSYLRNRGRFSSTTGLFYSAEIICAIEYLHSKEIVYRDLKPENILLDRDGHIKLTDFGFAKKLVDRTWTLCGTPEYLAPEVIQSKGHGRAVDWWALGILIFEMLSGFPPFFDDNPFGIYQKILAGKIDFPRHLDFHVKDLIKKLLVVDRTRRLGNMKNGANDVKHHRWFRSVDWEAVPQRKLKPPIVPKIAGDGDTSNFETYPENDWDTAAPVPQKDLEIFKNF
Tyrosine-protein kinase receptor UFO (Homo sapiens), sequence (P30530 whole entry): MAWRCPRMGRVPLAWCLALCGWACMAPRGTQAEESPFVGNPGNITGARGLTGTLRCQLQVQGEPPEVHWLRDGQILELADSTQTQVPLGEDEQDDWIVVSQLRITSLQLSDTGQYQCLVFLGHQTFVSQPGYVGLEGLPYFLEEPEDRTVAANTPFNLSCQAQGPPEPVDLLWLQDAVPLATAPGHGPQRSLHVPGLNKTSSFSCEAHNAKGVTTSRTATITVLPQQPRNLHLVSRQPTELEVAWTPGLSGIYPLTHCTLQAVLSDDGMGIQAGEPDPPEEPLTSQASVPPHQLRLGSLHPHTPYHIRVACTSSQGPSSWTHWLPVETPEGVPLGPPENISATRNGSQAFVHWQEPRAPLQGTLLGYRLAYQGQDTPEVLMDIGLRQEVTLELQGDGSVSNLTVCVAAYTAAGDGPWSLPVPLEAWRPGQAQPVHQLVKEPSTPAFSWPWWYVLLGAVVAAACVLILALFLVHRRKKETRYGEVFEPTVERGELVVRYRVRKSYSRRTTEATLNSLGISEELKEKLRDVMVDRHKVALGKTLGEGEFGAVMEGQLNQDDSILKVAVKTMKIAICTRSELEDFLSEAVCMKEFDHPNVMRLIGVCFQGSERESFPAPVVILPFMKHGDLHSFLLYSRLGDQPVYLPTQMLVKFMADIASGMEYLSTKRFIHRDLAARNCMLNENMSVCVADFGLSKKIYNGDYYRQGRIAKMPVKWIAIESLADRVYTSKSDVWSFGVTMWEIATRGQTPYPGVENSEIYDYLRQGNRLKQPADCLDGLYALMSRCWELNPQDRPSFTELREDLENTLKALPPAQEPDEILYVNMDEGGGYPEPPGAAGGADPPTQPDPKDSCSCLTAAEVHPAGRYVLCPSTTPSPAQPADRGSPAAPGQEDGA
Discoidin domain-containing receptor 2 (Homo sapiens), sequence (Q16832 whole entry, the tested form may be a part): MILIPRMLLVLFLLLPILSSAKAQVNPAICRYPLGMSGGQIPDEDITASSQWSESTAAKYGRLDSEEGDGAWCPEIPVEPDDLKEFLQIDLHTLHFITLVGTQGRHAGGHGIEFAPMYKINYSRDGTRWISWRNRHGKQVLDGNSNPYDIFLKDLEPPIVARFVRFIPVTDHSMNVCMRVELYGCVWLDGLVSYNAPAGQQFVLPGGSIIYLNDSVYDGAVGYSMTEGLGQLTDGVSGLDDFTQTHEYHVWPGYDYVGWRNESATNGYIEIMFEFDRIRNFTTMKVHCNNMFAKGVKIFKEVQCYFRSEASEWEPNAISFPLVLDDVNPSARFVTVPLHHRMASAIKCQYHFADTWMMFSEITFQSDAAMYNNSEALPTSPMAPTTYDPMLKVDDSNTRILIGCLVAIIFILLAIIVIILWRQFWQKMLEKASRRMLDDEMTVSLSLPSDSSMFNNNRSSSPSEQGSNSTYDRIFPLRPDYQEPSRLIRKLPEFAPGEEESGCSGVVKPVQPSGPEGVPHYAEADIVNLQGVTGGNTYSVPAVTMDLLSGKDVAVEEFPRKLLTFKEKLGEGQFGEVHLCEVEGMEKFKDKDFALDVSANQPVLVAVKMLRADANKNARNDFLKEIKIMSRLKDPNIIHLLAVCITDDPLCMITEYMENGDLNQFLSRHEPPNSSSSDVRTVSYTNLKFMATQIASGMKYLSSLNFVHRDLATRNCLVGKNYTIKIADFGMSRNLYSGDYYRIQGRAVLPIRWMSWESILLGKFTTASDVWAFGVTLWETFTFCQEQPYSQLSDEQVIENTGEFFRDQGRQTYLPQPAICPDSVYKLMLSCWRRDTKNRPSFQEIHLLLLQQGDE
Mitogen-activated protein kinase 9, sequence (P45984 whole entry): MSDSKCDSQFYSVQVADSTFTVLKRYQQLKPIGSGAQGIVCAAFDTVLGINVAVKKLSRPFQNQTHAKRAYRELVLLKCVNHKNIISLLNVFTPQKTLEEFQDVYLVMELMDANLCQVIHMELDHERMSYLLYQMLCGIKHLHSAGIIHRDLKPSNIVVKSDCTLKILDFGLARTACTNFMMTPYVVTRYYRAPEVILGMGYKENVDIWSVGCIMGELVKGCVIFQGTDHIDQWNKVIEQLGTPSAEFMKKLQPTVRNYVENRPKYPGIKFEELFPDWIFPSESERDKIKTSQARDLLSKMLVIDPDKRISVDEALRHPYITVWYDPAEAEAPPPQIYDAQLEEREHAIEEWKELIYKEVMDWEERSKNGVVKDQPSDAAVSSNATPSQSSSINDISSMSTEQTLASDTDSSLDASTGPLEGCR

**Q.** What does the source list for `CCc1cc(Nc2nccc(-c3c(-c4ccc(OC)c(C(=O)Nc5c(F)cccc5F)c4)nc4ccccn34)n2)c(OC)cc1N1CCC(N2CCN(S(C)(=O)=O)CC2)CC1`?
**A.** IC50 [1]: 0.096 µM; IC50 [2]: 0.165 µM; IC50 [3]: > 20 µM; IC50 [4]: > 20 µM; IC50 at 72 h [5]: > 20 µM; Activity [6]: Active; Activity [7]: inactive; Activity [8]: 3%; Activity [9]: 11%; IC50 [10]: > 10 µM; IC50 [11]: > 10 µM; IC50 [12]: > 10 µM; inhibition [13]: 11%; inhibition [14]: 0%; inhibition [15]: -10%; inhibition [16]: 21%; inhibition [17]: 4%; inhibition [18]: 1%; inhibition [19]: 0%; inhibition [20]: 29%; inhibition [21]: 18%; inhibition [22]: 1%; inhibition [23]: 11%; IC50 [24]: 4.75 µM; IC50 [25]: 1.88 µM; IC50 [26]: 0.103 µM; IC50 [27]: 0.701 µM
